Experimental data taken from publication PMC8028158 (ACS Omega, 2021).
Entries after “also recorded” stand apart in the source; their conditions may differ.

How the values were obtained:
Format in all cases: cell-based
TRPC6 = target: T1, TRPC6 (Mus musculus, UniProt Q61143); assay: Whole-cell voltage clamp of TRPC6 currents evoked by GSK1702934A
T1 sequence (Q61143 1-930): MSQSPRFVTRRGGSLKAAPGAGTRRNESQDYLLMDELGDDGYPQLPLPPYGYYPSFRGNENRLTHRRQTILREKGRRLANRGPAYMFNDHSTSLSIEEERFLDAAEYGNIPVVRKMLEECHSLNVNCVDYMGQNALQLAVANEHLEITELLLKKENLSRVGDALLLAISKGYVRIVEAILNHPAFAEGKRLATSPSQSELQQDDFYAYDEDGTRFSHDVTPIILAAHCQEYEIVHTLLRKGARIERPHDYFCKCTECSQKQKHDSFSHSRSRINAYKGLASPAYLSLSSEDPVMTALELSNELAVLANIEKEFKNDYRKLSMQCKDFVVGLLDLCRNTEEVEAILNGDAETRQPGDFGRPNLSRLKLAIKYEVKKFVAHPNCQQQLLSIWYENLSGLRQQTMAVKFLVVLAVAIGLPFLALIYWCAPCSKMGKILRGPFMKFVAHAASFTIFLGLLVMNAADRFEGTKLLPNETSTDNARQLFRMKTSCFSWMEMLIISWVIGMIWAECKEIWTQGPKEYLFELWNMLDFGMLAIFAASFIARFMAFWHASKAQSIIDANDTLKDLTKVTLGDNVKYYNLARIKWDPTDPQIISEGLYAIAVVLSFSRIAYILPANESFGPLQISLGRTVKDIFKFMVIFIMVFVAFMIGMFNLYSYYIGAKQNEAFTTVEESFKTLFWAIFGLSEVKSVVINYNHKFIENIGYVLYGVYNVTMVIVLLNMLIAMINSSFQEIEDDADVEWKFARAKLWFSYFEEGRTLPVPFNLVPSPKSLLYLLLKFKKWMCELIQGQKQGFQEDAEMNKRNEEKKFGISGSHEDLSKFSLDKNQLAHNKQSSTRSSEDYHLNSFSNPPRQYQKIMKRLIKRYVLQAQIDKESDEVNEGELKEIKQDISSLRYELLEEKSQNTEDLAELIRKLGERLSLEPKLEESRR
In short: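 TRPC6-expressing HEK293 cells were recorded with voltage ramps to obtain current–voltage relationships. Current was activated by GSK1702934A (1 μM) and test compound was applied at varying concentrations. IC50 was derived from a Hill-equation fit of the concentration-response curve.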

mouse TRPC4 = target: T2, mouse TRPC4 (Mus musculus, UniProt Q9QUQ5); assay: Selectivity assay in HEK293 cells co-expressing TRPC4 and μ-opioid receptor; details: induced by DAMGO 1 μM
T2 sequence (Q9QUQ5 1-974): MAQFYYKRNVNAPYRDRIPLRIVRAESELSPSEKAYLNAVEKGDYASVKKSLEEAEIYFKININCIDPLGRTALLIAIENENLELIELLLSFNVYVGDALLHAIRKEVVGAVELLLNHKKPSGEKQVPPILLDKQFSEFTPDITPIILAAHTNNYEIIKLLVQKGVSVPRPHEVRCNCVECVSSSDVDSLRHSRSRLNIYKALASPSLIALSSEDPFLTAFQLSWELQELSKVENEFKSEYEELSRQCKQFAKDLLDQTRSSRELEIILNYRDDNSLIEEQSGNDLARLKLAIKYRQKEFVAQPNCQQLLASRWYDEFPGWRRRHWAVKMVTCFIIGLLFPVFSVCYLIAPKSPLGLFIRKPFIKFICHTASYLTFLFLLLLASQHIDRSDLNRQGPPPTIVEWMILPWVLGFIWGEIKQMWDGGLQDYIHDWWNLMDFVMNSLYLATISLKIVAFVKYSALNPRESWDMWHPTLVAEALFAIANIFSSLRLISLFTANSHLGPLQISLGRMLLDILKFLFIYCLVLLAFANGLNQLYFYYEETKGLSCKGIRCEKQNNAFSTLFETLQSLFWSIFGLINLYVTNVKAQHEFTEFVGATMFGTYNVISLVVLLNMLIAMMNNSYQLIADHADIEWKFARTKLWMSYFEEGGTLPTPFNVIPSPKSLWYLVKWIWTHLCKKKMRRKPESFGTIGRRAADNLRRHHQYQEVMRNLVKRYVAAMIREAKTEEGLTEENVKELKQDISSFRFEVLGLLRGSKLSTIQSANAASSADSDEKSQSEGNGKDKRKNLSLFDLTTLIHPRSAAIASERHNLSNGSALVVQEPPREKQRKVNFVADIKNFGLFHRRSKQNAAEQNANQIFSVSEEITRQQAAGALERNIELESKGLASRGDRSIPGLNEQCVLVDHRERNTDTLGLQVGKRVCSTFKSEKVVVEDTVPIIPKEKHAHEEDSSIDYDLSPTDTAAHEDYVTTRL

mouse TRPC5 = target: T3, mouse TRPC5 (Mus musculus, UniProt Q9QX29); assay: Selectivity Ca2+ assay in TRPC5-expressing HEK293 cells; details: 1s 50 μM; induced by 100 μM CCh; Fluo-8
T3 sequence (Q9QX29 1-975): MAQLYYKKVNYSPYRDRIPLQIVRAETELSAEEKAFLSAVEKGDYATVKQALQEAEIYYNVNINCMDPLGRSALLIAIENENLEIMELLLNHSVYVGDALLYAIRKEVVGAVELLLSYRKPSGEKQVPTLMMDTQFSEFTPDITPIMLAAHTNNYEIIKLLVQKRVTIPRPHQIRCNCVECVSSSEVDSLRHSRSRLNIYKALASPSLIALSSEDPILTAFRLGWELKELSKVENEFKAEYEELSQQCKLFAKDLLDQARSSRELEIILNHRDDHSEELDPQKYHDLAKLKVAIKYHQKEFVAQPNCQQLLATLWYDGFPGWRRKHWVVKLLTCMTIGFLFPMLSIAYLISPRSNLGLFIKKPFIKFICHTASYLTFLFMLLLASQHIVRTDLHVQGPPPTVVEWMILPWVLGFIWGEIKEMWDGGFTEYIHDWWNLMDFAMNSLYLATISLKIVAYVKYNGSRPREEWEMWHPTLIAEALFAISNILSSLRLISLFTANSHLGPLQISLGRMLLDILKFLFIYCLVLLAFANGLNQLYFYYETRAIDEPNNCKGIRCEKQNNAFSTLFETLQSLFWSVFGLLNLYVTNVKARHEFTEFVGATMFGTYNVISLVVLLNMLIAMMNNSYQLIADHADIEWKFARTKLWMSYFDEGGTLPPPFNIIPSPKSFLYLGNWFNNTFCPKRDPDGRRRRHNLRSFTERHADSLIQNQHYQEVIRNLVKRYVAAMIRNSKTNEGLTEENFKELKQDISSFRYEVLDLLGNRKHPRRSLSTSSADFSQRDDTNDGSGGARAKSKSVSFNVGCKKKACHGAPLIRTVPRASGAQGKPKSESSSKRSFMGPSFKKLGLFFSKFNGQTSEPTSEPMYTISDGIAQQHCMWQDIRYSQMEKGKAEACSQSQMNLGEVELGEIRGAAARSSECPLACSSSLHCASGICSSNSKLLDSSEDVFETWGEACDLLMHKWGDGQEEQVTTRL

TRPM8 = TRPM8 (Homo sapiens, UniProt Q7Z2W7); assay: Selectivity Ca2+ assay in TRPM8-expressing HEK293 cells; details: 1s 50 μM; Fluo-8
Chain of TRPM8 (Q7Z2W7 whole entry, species assumed): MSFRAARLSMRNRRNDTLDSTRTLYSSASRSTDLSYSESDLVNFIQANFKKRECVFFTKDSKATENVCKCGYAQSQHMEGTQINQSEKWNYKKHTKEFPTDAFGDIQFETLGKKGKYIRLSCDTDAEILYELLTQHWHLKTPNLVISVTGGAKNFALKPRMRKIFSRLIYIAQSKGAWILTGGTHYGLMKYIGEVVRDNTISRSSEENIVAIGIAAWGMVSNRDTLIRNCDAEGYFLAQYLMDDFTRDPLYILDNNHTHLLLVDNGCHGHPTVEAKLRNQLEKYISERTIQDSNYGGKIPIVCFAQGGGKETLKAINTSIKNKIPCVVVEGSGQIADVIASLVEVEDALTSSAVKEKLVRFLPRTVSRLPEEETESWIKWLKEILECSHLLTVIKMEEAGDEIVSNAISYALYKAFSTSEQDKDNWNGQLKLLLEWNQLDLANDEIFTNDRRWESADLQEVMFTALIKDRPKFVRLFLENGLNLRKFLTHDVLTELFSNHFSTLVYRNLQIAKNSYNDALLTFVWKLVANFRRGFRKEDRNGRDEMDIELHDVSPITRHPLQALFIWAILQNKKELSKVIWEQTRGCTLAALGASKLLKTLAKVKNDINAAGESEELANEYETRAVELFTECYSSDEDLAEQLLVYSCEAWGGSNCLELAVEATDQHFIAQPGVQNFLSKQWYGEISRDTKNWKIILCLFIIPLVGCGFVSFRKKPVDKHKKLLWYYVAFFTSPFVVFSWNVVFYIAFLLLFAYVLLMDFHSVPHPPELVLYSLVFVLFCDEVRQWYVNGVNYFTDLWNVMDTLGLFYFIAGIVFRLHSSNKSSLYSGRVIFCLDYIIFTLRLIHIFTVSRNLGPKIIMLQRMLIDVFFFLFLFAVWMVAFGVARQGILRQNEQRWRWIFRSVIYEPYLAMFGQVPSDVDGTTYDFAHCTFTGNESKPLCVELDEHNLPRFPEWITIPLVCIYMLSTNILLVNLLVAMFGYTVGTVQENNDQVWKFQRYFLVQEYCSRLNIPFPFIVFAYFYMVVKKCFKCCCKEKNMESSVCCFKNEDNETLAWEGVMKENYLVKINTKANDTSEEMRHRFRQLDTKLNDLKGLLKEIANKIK

- IC50 (TRPC6): 4.19 ± 0.04 µM
- Effect on TRPC6 currents (TRPC6; evoked by GSK1702934A 1 μM, whole-cell voltage clamp): immediately suppressed
- Effect on TRPC4 (mouse TRPC4): only partially inhibited
- Effect on agonist-induced Ca2+ response, TRPM8 (TRPM8): did not significantly affect
Structure (SMILES): COc1cccc2sc(N(CCN(C)C)C(=O)c3ccc4c(c3)CCCC4)nc12 [Compound 1s, N-(2-(dimethylamino)ethyl)-N-(4-methoxybenzo[d]thiazol-2-yl)-5,6,7,8-tetrahydronaphthalene-2-carboxamide]
- Effect on agonist-induced Ca2+ response, TRPC5 (mouse TRPC5): did not significantly affect; also recorded: no effect
